The results in this text go back to ChEMBL document CHEMBL2375260, “Antifungal agents from Pseudallescheria boydii SNB-CN73 isolated from a Nasutitermes sp. termite” (J Nat Prod, 2013).

≈ marks a conversion by molar mass, not a printed value.

Experiment [1] in a line: Selectivity index, ratio of IC50 for human MDA435 cells to MIC for Trichophyton rubrum SNB-TR1. In kind it is functional. The procedure, abridged: (§1)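 Selectivity index is calculated as SI = IC50/MIC. IC50 is the cytotoxicity measured in MDA435 cells (melanoma, previously described as mammary carcinoma). MIC is the EUCAST reference-protocol value for the given microbial strain.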

Experiment [2] is described as follows: Selectivity index, ratio of IC50 for human MDA435 cells to MIC for Candida albicans ATCC 10231. The experiment is classed as functional. An outline of the steps:
as §1

In another experiment the test system is Candida albicans. Description: Antifungal activity against Candida albicans ATCC 10231 assessed as growth inhibition after 18 hrs by […]. The experiment is classed as functional. Conditions: ATCC 10231, 18 h.
Another experiment has as its system KB. Description: Cytotoxicity against human KB cells assessed as growth inhibition. The experiment is classed as functional, cell-based.
Another experiment has as its system Escherichia coli. In words: Antibacterial activity against Escherichia coli ATCC 25922 assessed as growth inhibition after 24 hrs by […]. In kind it is functional.
Experiment [3] in a line: Cytotoxicity against human MDA435 cells assessed as growth inhibition. As to conditions: MDA-MB-435. The experiment is classed as functional, cell-based.
Experiment [4] can be described thus: Selectivity index, ratio of IC50 for human MDA435 cells to MIC for Escherichia coli ATCC 25922. The experiment is classed as functional. The procedure, abridged:
as §1

The subject of another experiment is Staphylococcus aureus. In words: Antibacterial activity against Staphylococcus aureus ATCC 29213 assessed as growth inhibition after 24 hrs by […]. The experiment is classed as functional. As to conditions: ATCC 29213, 24 h.
Experiment [5] can be described thus: Selectivity index, ratio of IC50 for human MDA435 cells to MIC for Candida parapsilosis ATCC 22019. In kind it is functional. The procedure, abridged: as §1
Another experiment concerns Aspergillus fumigatus. Description: Antifungal activity against Aspergillus fumigatus SNB-AF1 assessed as growth inhibition after 24 hrs by […]. The experiment is classed as functional. Conditions: SNB-AF1, 24 h.
Another experiment deals with Trichophyton rubrum. In words: Antifungal activity against Trichophyton rubrum SNB-TR1 assessed as growth inhibition after 5 days by […]. The experiment is classed as functional. Conditions: SNB-TR1, 120 h.
Another experiment concerns Candida parapsilosis. In words: Antifungal activity against Candida parapsilosis ATCC 22019 assessed as growth inhibition after 18 hrs by […]. In kind it is functional. Conditions: Lodderomyces parapsilosis, ATCC 22019, 18 h.
Experiment [6] can be described thus: Selectivity index, ratio of IC50 for human MDA435 cells to MIC for Staphylococcus aureus ATCC 29213. In kind it is functional. The procedure, abridged: as §1
A short description of experiment [7]: Selectivity index, ratio of IC50 for human MDA435 cells to MIC for Aspergillus fumigatus SNB-AF1. In kind it is functional. The procedure, abridged:
as §1

The subject of experiment [8] is MCF7. In words: Cytotoxicity against human MCF7 cells assessed as inhibition of IGF1-induced cellular growth. In kind it is functional, cell-based.
Experiment [9] has as its system MCF7. Description: Cytotoxicity against human MCF7 cells assessed as inhibition of FBS-induced cellular growth. In kind it is functional, cell-based.

As a reminder, the MIC is the least concentration at which growth counts as inhibited. The IC50 is the concentration needed to halve the response being measured. As to `CC[C@@H](C)C[C@@H](C)/C=C/CC[C@@H](O)[C@H](Cc1ccc(O)cc1)NC.O=CO` [TYROSCHERIN FORMATE], the “Selectivity Index” value in experiment [1] is given as 10; in [2] it was 10; in experiment [4] it was 1.3; in experiment [5], 1.3; in experiment [6], 2.5; in experiment [7], 1.3. For the same compound, the MIC was found to be 2 µg/mL with Candida albicans; 16 µg/mL in the experiment with Escherichia coli (ATCC 25922, 24 h); 8 µg/mL with Staphylococcus aureus; 16 µg/mL in the experiment with Aspergillus fumigatus; 2 µg/mL in the experiment on Trichophyton rubrum; 16 µg/mL with Candida parapsilosis. Also, the values for the IC50 (in the experiment with KB; in experiment [3]) were 8.6 µg/mL and 20 µg/mL, respectively.

In the case of GENTAMICIN, the MIC in the experiment on Escherichia coli is 8 µg/mL.

`CC[C@@H](C)C[C@@H](C)/C=C/CC[C@@H](O)[C@H](Cc1ccc(O)cc1)N(C)C.O=CO`: the “Selectivity Index” value in experiment [1] is on record as 6.1; in experiment [2], 6.1; in [4] it was 0.8; in experiment [5], 0.8; in [6], 1.5; in experiment [7], 0.8. Further, the MIC with Candida albicans is 4 µg/mL; with Escherichia coli (ATCC 25922, 24 h) it was 32 µg/mL; in the experiment with Staphylococcus aureus, 16 µg/mL; in the experiment on Aspergillus fumigatus, 32 µg/mL; in the experiment with Trichophyton rubrum it was 4 µg/mL; in the experiment with Candida parapsilosis it was 32 µg/mL. Besides, the results for the IC50 (with KB; in experiment [3]) were 16 µg/mL and 24.3 µg/mL, respectively.

Take `Cc1onc(-c2ccccc2)c1C(=O)N[C@@H]1C(=O)N2[C@@H]1SC(C)(C)[C@@H]2C(=O)O` [OXACILLIN]: in the experiment with Staphylococcus aureus, the MIC came out at 0.5 µg/mL (≈ 1.25 µM).

In the case of `CC[C@@H](C)C[C@@H](C)/C=C/CC[C@@H](O)[C@H](Cc1ccc(O)cc1)NC` [TYROSCHERIN 8], the IC50 in the experiment on MCF7 [8] worked out at 0.03 µM; with MCF7 [9], 6.2 µM.

On to `OC(Cn1cncn1)(Cn1cncn1)c1ccc(F)cc1F` [FLUCONAZOLE], for which the MIC in the experiment on Candida albicans and with Candida parapsilosis was 4 µg/mL (≈ 13.1 µM) in each case.

In the case of `CCC(C)n1ncn(-c2ccc(N3CCN(c4ccc(OCC5COC(Cn6cncn6)(c6ccc(Cl)cc6Cl)O5)cc4)CC3)cc2)c1=O` (stereo unspecified) [ITRACONAZOLE], the MIC worked out at 0.5 µg/mL (≈ 0.709 µM) with Aspergillus fumigatus and 0.25 µg/mL (≈ 0.354 µM) with Trichophyton rubrum.
